From the array DNA melting data of Ke et al. (doi:10.1101/2024.01.08.574731) come the findings set out here.

The nature of data set [1]: melting temperature; fluorescence melt of hairpins on a sequencing array, two-state fit, raised by 9.35 °C to match UV melts. The following applies: sodium 0.088 M. The procedure, abridged: (§1)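 On a sequenced MiSeq flow cell, library hairpins with annealed Cy3 and quencher oligos were imaged for Cy3 fluorescence in 2.5 °C steps up to 60 °C, in 50 mM Na-HEPES pH 8.0, 25 mM NaCl. Normalisation used pre-quench Cy3 and control constructs. Bootstrapped two-state fits gave melting temperature and folding enthalpy, combined by inverse variance across four replicates and with fitted temperatures raised by 9.35 °C to match UV melts.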

A short description of data set [2]: folding enthalpy; higher = less favourable; fluorescence melt of hairpins on a sequencing array, two-state fit. The following applies: sodium 0.088 M. An outline of the steps: as §1

Regarding GCACCCGGAAACAGGTGC (((((.(....).))))), in data set [1], the Tm came out at 52.4 °C. The folding enthalpy in data set [2] was -34.6 kcal/mol.

GCACCCGGAAACGGGTAC (.(((((....))))).): in data set [1], the Tm is 45.1 °C. Besides, in data set [2], the folding enthalpy is -12.7 kcal/mol.

Consider GCACCGCGAAAGCAGCGC ((.(.((....)).).)), for which the Tm in data set [1] came out at 46.5 °C. In addition, the folding enthalpy in data set [2] was -18.2 kcal/mol.

Turning to GCACCGCGAAAGCAGTGC ((((.((....)).)))), the Tm in data set [1] stood at 65 °C. Moreover, the folding enthalpy in data set [2] is -25.6 kcal/mol.

In the case of GCACCGCGAAAGCCGGGC ((.(.((....)).).)), the Tm in data set [1] was determined as 54.5 °C. In data set [2], the folding enthalpy was -20.6 kcal/mol.

In the case of GCACCGGGAAACCGATGC (((.(((....))).))), in data set [1], the Tm worked out at 50.6 °C. Besides, the folding enthalpy in data set [2] is -25.2 kcal/mol.

Regarding GCACCGTCGAAAGACTGC (((..(((....)))))), the Tm in data set [1] came to 35.9 °C. In addition, the folding enthalpy in data set [2] was -17.7 kcal/mol.

On to GCACGAGCGAAAGCTTGC (((..(((....)))))), for which, in data set [1], the Tm amounted to 41 °C. Further, in data set [2], the folding enthalpy is -11.3 kcal/mol.

Regarding GCACGAGGAAACTCATGC (((.(((....))).))), the Tm in data set [1] came to 41.2 °C. In data set [2], the folding enthalpy is -28.8 kcal/mol.

With GCACGAGGAAACTCGCAC (..((((....))))..), the Tm in data set [1] stood at 25.5 °C. In addition, the folding enthalpy in data set [2] was -8.67 kcal/mol.

Regarding GCACGAGGAAACTTGTGC ((((.((....)).)))), the Tm in data set [1] was found to be 54.5 °C. Also, the folding enthalpy in data set [2] was -43.5 kcal/mol.

Regarding GCACGATCGAAAGATTGC (((..(((....)))))), in data set [1], the Tm worked out at 31.7 °C. For the same sequence, the folding enthalpy in data set [2] is -18.7 kcal/mol.

On to GCACGCGGAAACACGTGC (((((.(....).))))), for which, in data set [1], the Tm came to 57.1 °C. Further, in data set [2], the folding enthalpy was -51.2 kcal/mol.

Regarding GCACGCGGAAACGTGTGC ((((.((....)).)))), the Tm in data set [1] came out at 66.7 °C. Besides, the folding enthalpy in data set [2] is -46 kcal/mol.

GCACGCTCGAAAGAGTGC (((..(((....)))))): the Tm in data set [1] turned out to be 50.2 °C. Moreover, the folding enthalpy in data set [2] is -20.9 kcal/mol.

For GCACGGCGAAAGCAGAGC ((.(.((....)).).)), in data set [1], the Tm worked out at 53 °C. Besides, the folding enthalpy in data set [2] was -20 kcal/mol.

Turning to GCACGGCGAAAGCAGGGC ((.(.((....)).).)), the Tm in data set [1] worked out at 65.8 °C. For the same sequence, in data set [2], the folding enthalpy was -36 kcal/mol.

In the case of GCACGGCGAAAGCCTGC (((.(((....)))))), the Tm in data set [1] is 58.7 °C. Further, the folding enthalpy in data set [2] was -18.1 kcal/mol.

As to GCACGGCGAAAGCGCTGC (((..((....))..))), the Tm in data set [1] came to 52 °C. Also, in data set [2], the folding enthalpy was -17.5 kcal/mol.

Consider GCACGGCGAAAGCTGAGC ((.(.((....)).).)), for which, in data set [1], the Tm is 55.8 °C. Moreover, the folding enthalpy in data set [2] is -19 kcal/mol.

GCACGGCGAAAGCTGGGC ((.(.((....)).).)): the Tm in data set [1] is 67.5 °C. Also, the folding enthalpy in data set [2] was -31.5 kcal/mol.

GCACGGGGAAACCCGCAC (..((((....))))..): the Tm in data set [1] was found to be 25.2 °C. Also, the folding enthalpy in data set [2] is -9.35 kcal/mol.

In the case of GCACTACGAAAGTATTGC (((.(((....))).))), in data set [1], the Tm was 45.9 °C. In addition, the folding enthalpy in data set [2] is -31.2 kcal/mol.

For GCACTCCGAAAGGAATGC (((.(((....))).))), the Tm in data set [1] was 51.1 °C. For the same sequence, in data set [2], the folding enthalpy is -38.6 kcal/mol.

Take GCACTCCGAAAGGACTGC (((.(((....))).))): the Tm in data set [1] was 40.4 °C. Also, the folding enthalpy in data set [2] was -18.5 kcal/mol.

In the case of GCACTCGAAAGAGAGTGC ((((((....)))..))), the Tm in data set [1] came to 59.9 °C. In addition, the folding enthalpy in data set [2] was -38.7 kcal/mol.

On to GCACTCGAAAGAGCGTGC ((((((....)))..))), for which the Tm in data set [1] was determined as 43.2 °C. The folding enthalpy in data set [2] is -25.9 kcal/mol.

Turning to GCACTCGAAAGAGCTGC ((((((....))).))), in data set [1], the Tm was determined as 48.1 °C. Further, the folding enthalpy in data set [2] was -28.3 kcal/mol.

For the sequence GCACTCGAAAGAGCTTGC ((((((....)))..))), the Tm in data set [1] turned out to be 36.6 °C. The folding enthalpy in data set [2] is -19.1 kcal/mol.

On to GCACTCGAAAGAGGTTGC ((((((....)))..))), for which the Tm in data set [1] turned out to be 37.6 °C. Further, the folding enthalpy in data set [2] was -18.6 kcal/mol.

As to GCACTCGAAAGAGTTTGC ((((((....)))..))), the Tm in data set [1] was 35.9 °C. Moreover, in data set [2], the folding enthalpy was -17.5 kcal/mol.

Turning to GCACTGCGAAAGCAACGC ((..(((....)))..)), the Tm in data set [1] was 36.2 °C. For the same sequence, the folding enthalpy in data set [2] was -14.2 kcal/mol.

Regarding GCACTGCGAAAGCACGGC ((..(((....)))..)), the Tm in data set [1] is 38.4 °C. Besides, the folding enthalpy in data set [2] was -17.6 kcal/mol.

For GCACTGCGAAAGCCATGC (((..((....))..))), the Tm in data set [1] turned out to be 38.1 °C. Moreover, the folding enthalpy in data set [2] is -14.7 kcal/mol.

GCACTGCGAAAGCTGGGC ((.(.((....)).).)): the Tm in data set [1] came to 64.3 °C. Further, the folding enthalpy in data set [2] is -36.6 kcal/mol.

Consider GCACTGGGAAACCAGTAC (.(((((....))))).), for which the Tm in data set [1] came to 38.1 °C. The folding enthalpy in data set [2] was -14.9 kcal/mol.

On to GCACTGGGAAACTAGTGC (((((.(....).))))), for which, in data set [1], the Tm turned out to be 53.2 °C. The folding enthalpy in data set [2] was -38.9 kcal/mol.
